From ChEMBL document CHEMBL4325842, “Design, synthesis, and biological evaluation of novel aminopyrimidinylisoindolines as AXL kinase inhibitors” (Bioorg Med Chem Lett, 2018)

Legend:
[1] = target: Insulin receptor (Homo sapiens) (UniProt P06213); test: Inhibition of human IR at 10 uM using poly[Glu:Tyr] (4:1) as substrate by [gamma-33P]-ATP assay relative to control
Outline: (§1)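 Commercial kinase panel screen at a single concentration of 10 μM. % inhibition was calculated as 100 minus % activity.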

[2] = target: Receptor-type tyrosine-protein kinase FLT3 (Homo sapiens, UniProt P36888); test: Inhibition of human FLT3 using EAIYAAPFAKKK as substrate by [gamma-33P]-ATP assay
MDA-MB-231 = test: Antiproliferative activity against human MDA-MB-231 cells after 2 days by spectrophotometric analysis; type: functional; details: MDA-MB-231, 48 h
HT-1080 = test: Antiproliferative activity against human HT1080 cells after 2 days by spectrophotometric analysis; type: functional; details: HT-1080, 48 h
OVCAR-3 = test: Antiproliferative activity against human OVCAR3 cells after 2 days by spectrophotometric analysis; type: functional; details: OVCAR-3, 48 h
Outline: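 Cells from ATCC were kept in RPMI 1640 with 5% FBS. They were exposed to graded concentrations in DMSO/RPMI for 48 h at 37 C under 5% CO2, then fixed with 50% trichloroacetic acid. Cellular protein was read at 540 nm at time zero and at 48 h, with and without compound. TGI (100% growth inhibition) was taken from the concentration-response curve.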

[3] = target: Mitogen-activated protein kinase 8 (Homo sapiens) (UniProt P45983); test: Inhibition of human JNK1 at 10 uM using ATF2 as substrate by [gamma-33P]-ATP assay relative to control; outline: as §1
[4] = target: ALK tyrosine kinase receptor (Homo sapiens) (UniProt Q9UM73); test: Inhibition of human ALK at 10 uM using poly[Glu:Tyr] (4:1) as substrate by [gamma-33P]-ATP assay relative to control; outline: as §1
Aurora kinase A = Aurora kinase A (Homo sapiens, UniProt O14965); test: Inhibition of human AuroraA using [H-LRRASLG] as substrate by [gamma-33P]-ATP assay
[5] = target: Tyrosine-protein kinase Lck (Homo sapiens) (UniProt P06239); test: Inhibition of human LCK at 10 uM using poly[Glu:Tyr] (4:1) as substrate by [gamma-33P]-ATP assay relative to control; outline: as §1
[6] = target: Macrophage-stimulating protein receptor (Homo sapiens) (UniProt Q04912); test: Inhibition of human RON at 10 uM using KKSRGDYMTMQIG as substrate by [gamma-33P]-ATP assay relative to control
Outline: (§2)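 Kinase-panel profiling (50 oncogenic kinases) run by an outside contract service. The test compound was tested at a single concentration of 10 μM. Percent inhibition was calculated as 100 minus % remaining activity.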

[7] = target: DNA-dependent protein kinase catalytic subunit (Homo sapiens) (UniProt P78527); test: Inhibition of human DNA-PK at 10 uM using EPPLSQEAFADLWKK as substrate by [gamma-33P]-ATP assay relative to control; outline: as §1
[8] = target: Proto-oncogene tyrosine-protein kinase ROS (Homo sapiens) (UniProt P08922); test: Inhibition of human ROS at 10 uM using KKKSPGEYVNIEFG as substrate by [gamma-33P]-ATP assay relative to control; outline: as §2
[9] = target: T1, Serine/threonine-protein kinase PLK1 (Homo sapiens, UniProt P53350); test: Inhibition of human PLK1 at 10 uM using casein as substrate by [gamma-33P]-ATP assay relative to control; outline: as §2
[10] = target: T1, Serine/threonine-protein kinase PLK1; test: Inhibition of human PLK1 using casein as substrate by [gamma-33P]-ATP assay
[11] = target: Vascular endothelial growth factor receptor 2 (Homo sapiens) (UniProt P35968); test: Inhibition of human KDR at 10 uM using poly[Glu:Tyr] (4:1) as substrate by [gamma-33P]-ATP assay relative to control; outline: as §1
[12] = target: Protein kinase C alpha type (Homo sapiens) (UniProt P17252); test: Inhibition of human PKCalpha at 10 uM using ERMRPRKRQGSVRRRV as substrate by [gamma-33P]-ATP assay relative to control; outline: as §2
A549 = test: Antiproliferative activity against human A549 cells after 2 days by spectrophotometric analysis; type: functional; details: A549, 48 h
A-375 = test: Antiproliferative activity against human A375 cells after 2 days by spectrophotometric analysis; type: functional; details: A-375, 48 h
HepG2 = test: Antiproliferative activity against human HepG2 cells after 2 days by spectrophotometric analysis; type: functional; details: HepG2, 48 h
[13] = target: High affinity nerve growth factor receptor (Homo sapiens) (UniProt P04629); test: Inhibition of human TRKA at 10 uM using poly[Glu:Tyr] (4:1) as substrate by [gamma-33P]-ATP assay relative to control; outline: as §2
[14] = target: Tyrosine-protein kinase SYK (Homo sapiens, UniProt P43405); test: Inhibition of human SYK using poly[Glu:Tyr] (4:1) as substrate by [gamma-33P]-ATP assay
[15] = target: Tyrosine-protein kinase receptor TYRO3 (Homo sapiens, UniProt Q06418); test: Inhibition of human TYRO3 using poly[Glu:Tyr] (4:1) as substrate by [gamma-33P]-ATP assay
[16] = target: Hepatocyte growth factor receptor (Homo sapiens) (UniProt P08581); test: Inhibition of human c-MET at 10 uM using KKKSPGEYVNIEFG as substrate by [gamma-33P]-ATP assay relative to control; outline: as §2
[17] = target: Dual specificity mitogen-activated protein kinase kinase 1 (Homo sapiens) (UniProt Q02750); test: Inhibition of human MEK1 at 10 uM using ERK2 (K52R) as substrate by [gamma-33P]-ATP assay relative to control; outline: as §1
Focal adhesion kinase 1 = Focal adhesion kinase 1 (Homo sapiens, UniProt Q05397); test: Inhibition of human FAK using poly[Glu:Tyr] (4:1) as substrate by [gamma-33P]-ATP assay
[18] = target: Tyrosine-protein kinase Mer (Homo sapiens, UniProt Q12866); test: Inhibition of human MER using poly[Glu:Tyr] (4:1) as substrate by [gamma-33P]-ATP assay
[19] = target: Muscle, skeletal receptor tyrosine-protein kinase (Homo sapiens) (UniProt O15146); test: Inhibition of human MUSK at 10 uM using MBP as substrate by [gamma-33P]-ATP assay relative to control; outline: as §1
[20] = target: Inhibitor of nuclear factor kappa-B kinase subunit alpha (Homo sapiens) (UniProt O15111); test: Inhibition of human IKKalpha at 10 uM using KKKKERLLDDRHDSGLDSMKDEE as substrate by [gamma-33P]-ATP assay relative to control; outline: as §1
IMR-32 = test: Antiproliferative activity against human IMR32 cells after 2 days by spectrophotometric analysis; type: functional; details: IMR-32, 48 h
[21] = target: Serine/threonine-protein kinase Chk1 (Homo sapiens) (UniProt O14757); test: Inhibition of human CHK1 at 10 uM using KKKVSRSGLYRSPSMPENLNRPR as substrate by [gamma-33P]-ATP assay relative to control; outline: as §1

T1 sequence (P53350 whole entry): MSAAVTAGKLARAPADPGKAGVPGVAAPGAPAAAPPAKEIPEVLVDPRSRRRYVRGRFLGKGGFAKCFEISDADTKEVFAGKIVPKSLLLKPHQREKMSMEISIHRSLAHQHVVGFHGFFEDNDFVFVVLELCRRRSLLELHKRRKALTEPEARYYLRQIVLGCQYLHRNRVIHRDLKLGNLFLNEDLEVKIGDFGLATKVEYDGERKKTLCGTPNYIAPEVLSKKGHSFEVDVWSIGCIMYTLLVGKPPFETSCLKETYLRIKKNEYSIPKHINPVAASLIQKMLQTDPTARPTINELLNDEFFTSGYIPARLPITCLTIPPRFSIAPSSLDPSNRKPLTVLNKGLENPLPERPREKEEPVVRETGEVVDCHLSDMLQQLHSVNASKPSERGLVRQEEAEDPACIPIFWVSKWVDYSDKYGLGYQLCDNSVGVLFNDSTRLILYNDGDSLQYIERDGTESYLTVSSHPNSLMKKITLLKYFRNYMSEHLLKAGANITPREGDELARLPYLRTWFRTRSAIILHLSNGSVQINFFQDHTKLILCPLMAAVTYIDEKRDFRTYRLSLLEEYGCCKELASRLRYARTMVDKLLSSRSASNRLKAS
Sequence of Hepatocyte growth factor receptor (Homo sapiens) (P08581 whole entry): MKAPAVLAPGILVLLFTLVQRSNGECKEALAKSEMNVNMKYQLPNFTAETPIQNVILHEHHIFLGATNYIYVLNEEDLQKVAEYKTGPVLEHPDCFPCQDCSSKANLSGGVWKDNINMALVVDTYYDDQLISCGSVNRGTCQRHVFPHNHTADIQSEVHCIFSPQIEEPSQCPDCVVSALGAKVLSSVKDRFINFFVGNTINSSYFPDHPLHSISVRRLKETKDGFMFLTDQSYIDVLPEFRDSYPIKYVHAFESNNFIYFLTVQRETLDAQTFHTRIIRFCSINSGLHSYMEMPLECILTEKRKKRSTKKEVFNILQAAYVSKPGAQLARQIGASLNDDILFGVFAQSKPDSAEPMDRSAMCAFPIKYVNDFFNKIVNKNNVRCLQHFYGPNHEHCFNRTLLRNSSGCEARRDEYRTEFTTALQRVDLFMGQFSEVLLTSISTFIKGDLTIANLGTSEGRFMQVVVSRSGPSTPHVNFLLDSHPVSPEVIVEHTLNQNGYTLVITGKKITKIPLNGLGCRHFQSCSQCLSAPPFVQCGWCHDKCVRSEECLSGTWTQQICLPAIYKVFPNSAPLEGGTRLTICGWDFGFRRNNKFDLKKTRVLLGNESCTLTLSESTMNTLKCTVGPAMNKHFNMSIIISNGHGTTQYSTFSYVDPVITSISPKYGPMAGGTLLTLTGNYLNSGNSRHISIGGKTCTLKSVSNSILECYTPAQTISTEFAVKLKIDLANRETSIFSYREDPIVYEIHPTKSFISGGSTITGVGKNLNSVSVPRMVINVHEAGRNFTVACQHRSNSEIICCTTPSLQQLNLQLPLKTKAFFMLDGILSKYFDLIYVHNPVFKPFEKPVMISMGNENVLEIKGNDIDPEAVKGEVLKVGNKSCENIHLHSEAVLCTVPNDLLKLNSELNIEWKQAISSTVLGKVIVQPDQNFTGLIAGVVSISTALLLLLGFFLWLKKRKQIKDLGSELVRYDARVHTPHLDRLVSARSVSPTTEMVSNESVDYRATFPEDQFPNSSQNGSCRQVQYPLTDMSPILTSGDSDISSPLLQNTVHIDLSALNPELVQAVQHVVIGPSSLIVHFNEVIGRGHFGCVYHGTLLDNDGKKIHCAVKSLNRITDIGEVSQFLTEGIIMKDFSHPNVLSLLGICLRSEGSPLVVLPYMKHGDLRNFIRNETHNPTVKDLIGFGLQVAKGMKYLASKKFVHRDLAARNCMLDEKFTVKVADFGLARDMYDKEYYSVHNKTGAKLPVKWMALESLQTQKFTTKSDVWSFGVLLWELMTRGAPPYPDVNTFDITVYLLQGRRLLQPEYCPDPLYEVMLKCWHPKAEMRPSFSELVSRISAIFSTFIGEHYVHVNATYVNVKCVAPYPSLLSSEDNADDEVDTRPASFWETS
Sequence of Proto-oncogene tyrosine-protein kinase ROS (Homo sapiens) (P08922 whole entry): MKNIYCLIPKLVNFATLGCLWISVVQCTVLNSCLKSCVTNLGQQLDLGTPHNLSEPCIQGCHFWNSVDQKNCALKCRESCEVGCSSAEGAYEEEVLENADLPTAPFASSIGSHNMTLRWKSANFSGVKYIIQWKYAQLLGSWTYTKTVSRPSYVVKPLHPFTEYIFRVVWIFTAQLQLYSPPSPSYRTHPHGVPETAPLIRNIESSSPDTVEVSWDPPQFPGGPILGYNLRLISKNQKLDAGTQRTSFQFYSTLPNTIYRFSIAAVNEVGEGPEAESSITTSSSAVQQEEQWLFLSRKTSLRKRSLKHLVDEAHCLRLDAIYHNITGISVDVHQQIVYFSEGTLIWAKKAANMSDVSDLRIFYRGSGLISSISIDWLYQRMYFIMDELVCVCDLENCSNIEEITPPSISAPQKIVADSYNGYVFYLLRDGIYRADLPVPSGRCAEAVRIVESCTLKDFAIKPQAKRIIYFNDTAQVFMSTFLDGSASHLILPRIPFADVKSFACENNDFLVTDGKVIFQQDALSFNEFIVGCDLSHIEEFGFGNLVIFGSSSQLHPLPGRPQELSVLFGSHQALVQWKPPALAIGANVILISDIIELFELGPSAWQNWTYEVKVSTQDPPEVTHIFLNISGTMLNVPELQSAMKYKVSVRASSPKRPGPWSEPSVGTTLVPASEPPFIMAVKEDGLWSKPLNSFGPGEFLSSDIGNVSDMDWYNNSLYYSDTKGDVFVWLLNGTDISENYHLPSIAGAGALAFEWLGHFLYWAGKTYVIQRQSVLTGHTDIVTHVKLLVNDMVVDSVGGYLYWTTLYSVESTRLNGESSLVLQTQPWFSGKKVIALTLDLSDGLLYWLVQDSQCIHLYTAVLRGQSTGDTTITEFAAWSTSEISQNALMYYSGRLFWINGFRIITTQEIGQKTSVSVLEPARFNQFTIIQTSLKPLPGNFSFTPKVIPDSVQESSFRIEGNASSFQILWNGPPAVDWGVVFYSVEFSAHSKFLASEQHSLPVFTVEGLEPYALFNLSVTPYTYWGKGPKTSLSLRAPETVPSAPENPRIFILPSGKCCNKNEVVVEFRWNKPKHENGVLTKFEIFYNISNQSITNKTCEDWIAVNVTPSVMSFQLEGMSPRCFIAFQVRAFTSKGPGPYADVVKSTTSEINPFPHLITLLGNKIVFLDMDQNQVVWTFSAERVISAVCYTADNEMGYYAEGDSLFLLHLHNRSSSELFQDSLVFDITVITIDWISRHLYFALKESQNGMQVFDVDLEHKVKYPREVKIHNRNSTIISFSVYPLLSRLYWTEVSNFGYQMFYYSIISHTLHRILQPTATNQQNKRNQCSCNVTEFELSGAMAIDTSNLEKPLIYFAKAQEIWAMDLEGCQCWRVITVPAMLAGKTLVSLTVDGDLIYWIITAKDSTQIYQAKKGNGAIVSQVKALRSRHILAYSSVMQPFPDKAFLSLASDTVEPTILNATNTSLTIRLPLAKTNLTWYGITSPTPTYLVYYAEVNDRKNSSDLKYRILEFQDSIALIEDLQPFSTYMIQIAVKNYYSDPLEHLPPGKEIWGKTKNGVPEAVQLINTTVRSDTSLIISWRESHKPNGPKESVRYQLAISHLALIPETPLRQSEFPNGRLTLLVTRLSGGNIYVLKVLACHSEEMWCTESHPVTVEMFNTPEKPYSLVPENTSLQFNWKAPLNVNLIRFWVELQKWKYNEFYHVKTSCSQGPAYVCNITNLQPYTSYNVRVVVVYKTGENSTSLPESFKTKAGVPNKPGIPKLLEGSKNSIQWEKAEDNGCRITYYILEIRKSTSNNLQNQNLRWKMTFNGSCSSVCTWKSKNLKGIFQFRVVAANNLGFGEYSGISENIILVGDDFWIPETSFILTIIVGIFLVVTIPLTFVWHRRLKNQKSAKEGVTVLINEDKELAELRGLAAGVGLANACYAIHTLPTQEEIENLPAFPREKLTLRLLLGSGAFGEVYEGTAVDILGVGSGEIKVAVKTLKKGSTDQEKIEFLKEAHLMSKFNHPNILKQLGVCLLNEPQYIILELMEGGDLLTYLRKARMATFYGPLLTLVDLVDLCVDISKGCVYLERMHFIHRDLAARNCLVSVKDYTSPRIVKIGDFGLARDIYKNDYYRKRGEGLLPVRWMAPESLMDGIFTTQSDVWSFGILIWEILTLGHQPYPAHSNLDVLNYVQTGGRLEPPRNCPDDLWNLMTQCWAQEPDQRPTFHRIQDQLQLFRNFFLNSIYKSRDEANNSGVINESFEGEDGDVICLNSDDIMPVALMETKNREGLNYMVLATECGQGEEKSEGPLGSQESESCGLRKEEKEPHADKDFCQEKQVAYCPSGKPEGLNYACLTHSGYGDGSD
Sequence of Dual specificity mitogen-activated protein kinase kinase 1 (Homo sapiens) (Q02750 whole entry): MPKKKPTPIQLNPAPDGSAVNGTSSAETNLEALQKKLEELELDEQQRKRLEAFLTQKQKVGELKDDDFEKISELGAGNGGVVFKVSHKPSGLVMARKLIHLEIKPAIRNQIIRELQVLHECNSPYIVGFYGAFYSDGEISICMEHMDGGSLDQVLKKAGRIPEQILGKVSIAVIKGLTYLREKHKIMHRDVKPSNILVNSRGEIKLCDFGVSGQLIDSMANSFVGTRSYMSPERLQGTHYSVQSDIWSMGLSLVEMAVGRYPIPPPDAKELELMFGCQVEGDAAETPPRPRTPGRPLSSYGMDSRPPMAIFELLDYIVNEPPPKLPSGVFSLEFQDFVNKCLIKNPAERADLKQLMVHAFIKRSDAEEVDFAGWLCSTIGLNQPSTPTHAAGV

`CC(=O)N1CCN(c2ccc(Nc3ncc(C(F)(F)F)c(N4Cc5cccc(N(C)S(C)(=O)=O)c5C4)n3)cc2)CC1` was tested, and the inhibition [1] was 89.8%, the IC50 [2] was 4.6 nM and the GI50 (MDA-MB-231) was 500 nM. For the same compound, the GI50 (HT-1080) was 1800 nM, the GI50 (OVCAR-3) was 970 nM and the inhibition [3] was 45.1%. It also gave an inhibition [4] of 71.3%, an IC50 (Aurora kinase A) of 3 nM and an inhibition [5] of 84.1%. For the same compound, the inhibition [6] was 40.1%, the inhibition [7] was -4% and the inhibition [8] was 92.2%. The inhibition [9] was 95.2%, the IC50 [10] was 8.8 nM and the inhibition [11] was 55.8%. It also gave an inhibition [12] of 19.3%, a GI50 (A549) of 1300 nM and a GI50 (A-375) of 1000 nM. For the same compound, the GI50 (HepG2) was 1400 nM, the inhibition [13] was 92.2% and the IC50 [14] was 5.1 nM. For the same compound, the IC50 [15] was 50 nM, the inhibition [16] was 17.9% and the inhibition [17] was 3.6%. The IC50 (Focal adhesion kinase 1) was 11 nM, the IC50 [18] was 25 nM and the inhibition [19] was 66.6%. For the same compound, the inhibition [20] was 14.1%, the GI50 (IMR-32) was 260 nM and the inhibition [21] was 37.2%.
